Test results as given in article PMC3163154 (Molecular pharmaceutics, 2011).
Blank lines part the entries; values can stand above or below the molecule they belong to.

Experiments:
DU145 cells = assay: Cytotoxicity assay; type: cell-based; conditions: read-out: IC50 in DU145 cells; DU145 (PTEN-wild), 72 hours, MTT assay
Procedure, shortened: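 DU145 cells were seeded at 3×10³ cells/well, a lower density than LNCaP owing to fast growth. After 24 h, test compound was added and cells were incubated 72 h at 37°C. Relative cell number was measured by MTT. IC50 was obtained by fitting a concentration-response curve.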

PI3Kβ = conditions: selectivity; cited from earlier work
LNCaP cells [1] = assay: Cytotoxicity assay; type: cell-based; conditions: read-out: IC50 in LNCaP cells; LNCaP (PTEN-null), 72 hours, MTT assay
LNCaP cells [2] = assay: Androgen induced proliferation assay; type: cell-based; conditions: R1881-containing serum-free medium, 3 days, compared with TGX-221
Procedure, shortened: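 LNCaP cells were seeded 12 h before assay. Medium was switched to serum-free medium containing 1 nM R1881 (synthetic androgen), then test compound was added. After 72 h incubation, proliferation was read by Alamar Blue assay. Mean ± SD, n=3.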

[3] = tested on: androgen response element (ARE-LUC) reporter in LNCaP cells; assay: Androgen induced gene expression assay; type: cell-based; conditions: R1881 1.0 nM, 24 hours, compared with TGX-221
Procedure, shortened: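 LNCaP cells in 6-well plates were transfected the next day with 1.0 μg ARE-LUC plasmid using Lipofectamine. After 24 h, medium was changed to RPMI-1640 with 2% FBS and 1.0 nM R1881, test compound was added, and cells were incubated 24 h. Cells were PBS-washed and lysed, and luciferase activity was normalised to BCA total protein. Mean ± SD, n=3.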

LNCaP cells [4] = assay: Cellular uptake study; type: cell-based; conditions: 0.5 μM, 1 hour incubation
LNCaP cells [5] = assay: In vitro competitive receptor binding assay; type: cell-based; conditions: pre-incubation with Ac-KCCYSL 1 hour, then KCC-TGX 30 minutes
Procedure, shortened: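 LNCaP cells were plated at 2×10⁴ cells/well for 12 h and PBS-washed. They were pre-incubated 1 h at 37°C with the HER2-targeting peptide at the indicated concentrations, then exposed to test conjugate for 30 min. Cells were washed, freeze-thaw lysed, NaOH-hydrolysed 1 h to release parent drug, and extracted with ethyl acetate using an internal standard. Drug was quantified by LC-MS/MS and normalised to BCA protein. n=3.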

LNCaP cells [6] = assay: Immunostaining of LNCaP cells with biotinylated peptides; type: binding
Procedure, shortened: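 LNCaP cells were fixed in ice-cold acetone/methanol (1/1) for 10 min and blocked with 1% BSA for 1 h. Biotinylated peptide was applied for 1 h in TBST (0.1% Tween-20, 0.1 M Tris-Cl, pH 7.4). After washing, streptavidin-FITC was added for 20 min and nuclei were counterstained. Cells were imaged by fluorescence microscopy at 200x.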

Molecule: Cc1cc(C(C)Nc2ccccc2)c2nc(N3CCOCC3)cc(=O)n2c1 (stereo not shown) [TGX-221]
- IC50 (DU145 cells): > 100000 nM
- inhibition effect on PI3Kβ over PI3Kα (PI3Kβ): about 1000 fold
- inhibition effect on PI3Kβ over PI3Kγ (PI3Kβ): about 1000 fold
- inhibition effect on PI3Kβ over PI3Kδ (PI3Kβ): ~20 fold
- IC50 (LNCaP cells [1]): 1070 nM

- cellular uptake in LNCaP cells (LNCaP cells [4]): low uptake
Molecule: Cc1cc(C(C)N(CCO)c2ccccc2)c2nc(N3CCOCC3)cc(=O)n2c1 (stereo not shown) [TGX-D1]
- IC50 (DU145 cells): > 100000 nM
- inhibition of androgen-induced cell proliferation (LNCaP cells [2]): comparable effects
- inhibition of androgen-induced gene expression [3]: comparable effects
- IC50 (LNCaP cells [1]): 2670 nM

Molecule: Ac-KCCYSL
- uptake by LNCaP cells after pre-incubation with the HER2-specific ligand (LNCaP cells [5]): significantly inhibited

Molecule: DPRATPGSK
- fluorescence on LNCaP cells (streptavidin-FITC staining) (LNCaP cells [6]; control peptide, concentration increased to 100 μM (data not shown)): No significant fluorescence

Molecule: KCCYSL
- binding on LNCaP cells (streptavidin-FITC staining) (LNCaP cells [6]; C-terminus biotinylated peptide, 10 μM): high-affinity binding
